According to article PMC3517057 (ChemMedChem, 2012):

How the values were obtained:
[1] = biological target: T1, mGlu5 (Rattus norvegicus, UniProt P31424); experiment: mGlu5 calcium mobilization assay; type: cell-based
[2] = system: mice; experiment: Marble burying model of anxiety; type: in vivo; settings: for Inhibition of marble burying: 15 minute pretreatment; for Sedation: marble burying study, i.p., all dosing groups
Procedure, shortened: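 Mice were scored for burying glass marbles in deep bedding. Test compound or the MTEP positive control (15 mg/kg) was given i.p. in 10% tween 80 vehicle 15 min before testing. Testing ran from 15 to 45 min post dose, with n=12 per dosing group. Significance was P < 0.05 vs vehicle by Dunnett's test.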

[3] = biological target: T1, mGlu5; experiment: Effect on glutamate CRC in rat cortical astrocytes; type: cell-based; settings: 300 nM, 1 µM, 30 µM 18k
[4] = biological target: rat mGlu5 (Rattus norvegicus, UniProt P31424); experiment: Glutamate-induced ERK1/2 phosphorylation in HEK293 cells expressing rat mGlu5; type: cell-based; settings: 10 nM to 1 µM 18k
[5] = system: mGlu1–4 and mGlu6–8; experiment: Selectivity against other mGlu receptors; type: cell-based; settings: 10 µM
[6] = biological target: T2, adenosine A3 receptor (Homo sapiens, UniProt P0DMS8); experiment: Ricerca LeadProfilingScreen radioligand binding, adenosine A3 receptor; settings: 10 µM
T2 sequence (P0DMS8 1-318): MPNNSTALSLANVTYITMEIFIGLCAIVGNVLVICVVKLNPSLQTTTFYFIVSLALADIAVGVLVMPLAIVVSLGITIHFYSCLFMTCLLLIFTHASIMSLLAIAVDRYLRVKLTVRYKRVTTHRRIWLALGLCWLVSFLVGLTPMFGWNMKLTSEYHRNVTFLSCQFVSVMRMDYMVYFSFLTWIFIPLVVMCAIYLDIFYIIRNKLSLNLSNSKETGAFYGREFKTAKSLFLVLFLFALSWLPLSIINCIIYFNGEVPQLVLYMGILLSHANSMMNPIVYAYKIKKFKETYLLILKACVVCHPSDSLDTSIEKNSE
Procedure, shortened: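 The test compound was run at 10 µM in a commercial profiling panel of radioligand binding assays covering 68 primary molecular targets, including GPCRs, kinases and ion channels.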

[7] = system: 68 primary molecular targets (GPCRs, kinases, ion channels); experiment: Ricerca LeadProfilingScreen radioligand binding panel; settings: 10 µM
[8] = Metabolic stability in human liver microsomes; type: in vitro ADME; settings: 1 µM, 15 min, 37 °C, NADPH
Procedure, shortened: (§1)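 Test compound at 1 µM was incubated with human or mouse liver microsomes in phosphate buffer with NADPH cofactor, for 15 min at 37 °C with shaking.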

[9] = Metabolic stability in mouse liver microsomes; type: in vitro ADME; settings: 1 µM, 15 min, 37 °C, NADPH
Procedure, shortened: as §1

[10] = Exposure following oral dosing in mice; type: in vivo
[11] = Plasma and brain exposure after intraperitoneal dosing in mice; type: in vivo, male CD-1 mice; settings: 10 mg/kg i.p.
Procedure, shortened: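 Male CD-1 mice received 10 mg/kg i.p. as a microsuspension in 10% tween 80, with two mice per time point. Brain and plasma were sampled at 0.5, 1, 3 and 6 h post dose.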

[12] = Protein binding in mouse plasma; type: in vitro ADME; settings: rapid equilibrium dialysis
[13] = Binding to mouse brain homogenates; type: in vitro ADME; settings: rapid equilibrium dialysis
[14] = system: C57Bl/6J mice; experiment: Operant sensation seeking; type: in vivo
[15] = system: C57Bl/6J mice; settings: low doses; cited from earlier work
[16] = system: mice; settings: cited from earlier work
[17] = mGlu5 calcium mobilization, average of at least three determinations

T1 sequence (P31424 21-1203): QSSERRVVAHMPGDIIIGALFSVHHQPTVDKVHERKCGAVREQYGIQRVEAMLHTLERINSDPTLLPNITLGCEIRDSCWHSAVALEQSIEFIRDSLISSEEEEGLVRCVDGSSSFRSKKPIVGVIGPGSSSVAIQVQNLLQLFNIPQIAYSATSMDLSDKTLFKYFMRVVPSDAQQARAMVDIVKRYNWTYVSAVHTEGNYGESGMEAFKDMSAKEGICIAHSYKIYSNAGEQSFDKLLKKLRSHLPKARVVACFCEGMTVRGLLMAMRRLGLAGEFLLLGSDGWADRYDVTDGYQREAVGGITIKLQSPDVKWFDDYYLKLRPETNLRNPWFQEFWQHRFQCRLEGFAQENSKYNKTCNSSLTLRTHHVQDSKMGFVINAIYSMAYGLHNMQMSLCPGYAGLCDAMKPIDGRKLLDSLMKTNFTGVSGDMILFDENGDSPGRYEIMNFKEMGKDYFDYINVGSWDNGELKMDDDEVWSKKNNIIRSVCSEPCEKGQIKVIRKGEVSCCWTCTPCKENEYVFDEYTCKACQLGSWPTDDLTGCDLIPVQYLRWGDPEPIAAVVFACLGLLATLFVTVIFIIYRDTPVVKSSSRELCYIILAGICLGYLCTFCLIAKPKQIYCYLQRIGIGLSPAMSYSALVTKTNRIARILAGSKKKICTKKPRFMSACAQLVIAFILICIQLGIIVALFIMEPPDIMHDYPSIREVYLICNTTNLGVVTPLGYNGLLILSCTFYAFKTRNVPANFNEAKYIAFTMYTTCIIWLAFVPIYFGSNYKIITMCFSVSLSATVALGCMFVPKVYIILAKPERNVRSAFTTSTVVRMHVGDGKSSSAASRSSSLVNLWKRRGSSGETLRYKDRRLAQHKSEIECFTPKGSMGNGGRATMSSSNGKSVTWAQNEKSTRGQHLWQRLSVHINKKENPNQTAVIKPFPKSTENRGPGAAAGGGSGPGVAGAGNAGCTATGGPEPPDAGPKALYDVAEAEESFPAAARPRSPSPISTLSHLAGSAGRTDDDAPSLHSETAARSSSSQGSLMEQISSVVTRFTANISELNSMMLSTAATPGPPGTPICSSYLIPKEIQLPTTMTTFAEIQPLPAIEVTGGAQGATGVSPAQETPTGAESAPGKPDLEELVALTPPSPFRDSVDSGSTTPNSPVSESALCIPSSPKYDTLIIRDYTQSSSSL
Chain of rat mGlu5 (P31424 21-1203): as above

## N#Cc1cnc(Nc2nc3ccccc3o2)nc1-c1ccc(F)c(F)c1 [18t]
[1]; [17]
  IC50: 2580 ± 1170 nM

## Cc1nc(C#Cc2cccnc2)cs1 [MTEP, reference compound]
[2]; 15 mg/kg i.p., positive control
  Inhibition of marble burying: Robust inhibition of marble burying
[2]
  Sedation: No sedation was observed

## N#Cc1cnc(Nc2nc3ccccc3o2)nc1-c1ccc(F)cc1 [18k]
[1]; [17]
  IC50: 91 ± 22 nM
[3]
  Effect on glutamate concentration response curve: induced a rightward shift in the glutamate concentration response curve (CRC) and reduced the maximal effect of glutamate
[4]
  Effect on ERK1/2 phosphorylation response to glutamate: blocked the effect of glutamate in a concentration dependent manner
[5]
  Activity against other mGlu receptors: no observable activity
[6]
  inhibition of binding: 73%
[7]
  Inhibition of radioligand binding in 68-target panel: inhibition of more than 50% of radioligand binding was observed only in the adenosine A3 receptor assay
[8]
  Stability in liver microsomes: Enhanced stability relative to 13
[9]
  Stability in liver microsomes: Enhanced stability relative to 13
[10]
  Exposure in plasma and brain: no exposure above detectable limits in either plasma or brain
[11]
  Brain AUC: 1006 ng·h/g
  Plasma AUC: 224 ng·h/mL
[11]; 0.5 h
  Brain [ ]: 136 ng/mL
  Brain:Plasma ratio: 4.3
  Plasma [ ]: 31.8 ng/mL
[11]; 30 minutes
  average brain concentration: 0.41 µM
[11]; 1 h
  Brain [ ]: 283 ng/mL
  Brain:Plasma ratio: 4.4
  Plasma [ ]: 64.7 ng/mL
[11]; 1 hour post dose
  brain concentration: 850 nM
[11]; 3 h
  Brain [ ]: 193 ng/mL
  Brain:Plasma ratio: 4.3
  Plasma [ ]: 45.4 ng/mL
[11]; 6 h
  Brain [ ]: 68 ng/mL
  Brain:Plasma ratio: 7.4
  Plasma [ ]: 9.2 ng/mL
[11]; exposure ratio, to 1
  brain to plasma ratio: more than 4
[12]
  bound to mouse plasma: 99.4%
[13]
  bound to mouse brain homogenates: 99.5%
[2]; 56.6 mg/kg i.p. (highest dose), P < 0.05 vs. vehicle
  Inhibition of marble burying: Significant inhibition of marble burying
[2]
  Sedation: No sedation was observed
[14]; both 30 and 56.6 mg/kg doses i.p., P < 0.05 vs. vehicle
  Efficacy in OSS: significant efficacy
[14]; i.p., dose response
  Progressive ratio responding for OSS stimuli: dose dependently reduced progressive ratio responding for OSS stimuli
[14]; i.p., food control
  Effect on responding for a food reinforcer: no significant effects

## N#Cc1cnc(Nc2nc3ccccc3o2)nc1-c1ccccc1 [compound 13]
[1]; [17]
  IC50: 89 ± 32 nM
[1]; original batch of virtual screen hit (ChemDiv), 10-point CRC
  IC50: 75 nM

## N#Cc1cnc(Nc2nc3ccccc3o2)nc1-c1ccc(Cl)cc1F [18y]
[1]; [17]
  IC50: 375 ± 90 nM

## N#Cc1cnc(Nc2nc3ccccc3o2)nc1-c1cccs1 [18ee]
[1]; [17]
  IC50: > 10000 nM

## COc1cc(F)ccc1-c1nc(Nc2nc3ccccc3o2)ncc1C#N [18z]
[1]; [17]
  IC50: 217 ± 10 nM

## OCCN1CCN(CC/C=C2/c3ccccc3Sc3ccc(C(F)(F)F)cc32)CC1 [cis-flupenthixol]
[15]
  Responding for OSS stimuli: increased responding for OSS stimuli

## CN1CC(=O)NC1=NC(=O)Nc1cccc(Cl)c1 [fenobam]
[16]
  Efficacy in marble burying model: effective

## COc1ccccc1-c1nc(Nc2nc3ccccc3o2)ncc1C#N [18g]
[1]; [17]
  IC50: 62 ± 10 nM

## N#Cc1cnc(Nc2nc3ccccc3o2)nc1-c1ccc(C(F)(F)F)cc1 [18m]
[1]; [17]
  IC50: > 30000 nM

## Cc1cccc(C#Cc2ccccc2)n1 [MPEP]
[16]
  Efficacy in marble burying model: effective

## CCOc1ccccc1-c1nc(Nc2nc3ccccc3o2)ncc1C#N [18r]
[1]; [17]
  IC50: 6580 ± 1670 nM
